Reference: ChEMBL document CHEMBL3124896, “Optimization of the lactam side chain of 7-azaindenoisoquinoline topoisomerase I inhibitors and mechanism of action studies in cancer cells” (2014)
Calls of active or inactive are those of the source. The calls are words filed in the database; no cut-off is given here.

What was measured:
HCT-116 [1] = test: Cytotoxicity against human HCT116 cells transfected with Top1-siRNA after 72 hrs by MTT assay; assay type: functional; details: HCT-116, 72 h
Procedure, shortened: (§1)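 Cells were seeded 24 h before dosing and exposed continuously for 72 h. Growth was read by colorimetric MTS assay and expressed relative to vehicle-treated controls set at 100. GI50 is the level giving 50% growth inhibition, from at least two independent determinations. HCT116 and siTop1 cells were kept in RPMI 1640/10% FBS with 100 μg/mL hygromycin; RC0.1 in RPMI 1640/10% FBS.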

HCT-116 [2] = test: Cytotoxicity against human HCT116 cells after 72 hrs by MTT assay; assay type: functional; details: HCT-116, 72 h; procedure, shortened: as §1
[3] = Cytotoxicity against human RC0.1 cells after 72 hrs by MTT assay; assay type: functional; procedure, shortened: as §1
DU-145 [4] = test: Cytotoxicity against human DU145 cells after 72 hrs by MTT assay; assay type: functional; details: DU-145, 72 h; procedure, shortened: as §1
MCF7 = test: Cytotoxicity against human MCF7 cells by SRB assay; assay type: functional
HCT-116 [5] = test: Induction of DNA damage in human HCT116 cells assessed as induction of histone gamma-H2AX level at 1 uM after 1 hr by flow cytometry
[6] = Resistance ratio of GI50 for human mitoxantrone-resistant H460 cells to GI50 for human H460 cells; assay type: functional
Procedure, shortened: (§2)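 Relative resistance = GI50 in the resistant subline divided by GI50 in the parental line. Both GI50s came from 72 h continuous-exposure MTS growth assays, each based on at least two independent determinations.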

[7] = Cytotoxicity against human mitoxantrone-resistant H460 cells after 72 hrs by MTT assay; assay type: functional; details: NCI-H460, 72 h; procedure, shortened: as §1
[8] = Resistance ratio of GI50 for vinblastine-resistant human KBV1 cells to GI50 for human KB 3.1 cells; assay type: functional
[9] = Cytotoxicity against human H460 cells after 72 hrs by MTT assay; assay type: functional; details: NCI-H460, 72 h; procedure, shortened: as §1
[10] = Cytotoxicity against vinblastine-resistant human KBV1 cells after 72 hrs by MTT assay; assay type: functional; details: KB-V1, 72 h; procedure, shortened: as §1
[11] = Cytotoxicity against human KB 3.1 cells after 72 hrs by MTT assay; assay type: functional; details: KB 3-1, 72 h; procedure, shortened: as §1
HCT-116 [12] = test: Resistance ratio of GI50 for human HCT116 cells transfected with Top1-siRNA to GI50 for human HCT116 cells; assay type: functional; procedure, shortened: as §2
DU-145 [13] = test: Resistance ratio of GI50 for human RC0.1 cells to GI50 for human DU145 cells; assay type: functional; procedure, shortened: as §2
HCT-116 [14] = test: Cell cycle arrest in human HCT116 cells assessed as accumulation at G2 phase at 1 uM incubated for 1 hr followed by compound washout measured after 6 to 48 hrs by propidium iodide staining-based FACS analysis; assay type: functional
Procedure, shortened: (§3)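 HCT116 cells exposed to 1 μM drug for 1 h, then kept in drug-free medium for the stated times. Fixed cells were stained with propidium iodide and analysed by flow cytometry for DNA content histograms. Phase distributions were computed from the histograms.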

HCT-116 [15] = test: Cell cycle arrest in human HCT116 cells assessed as accumulation at S phase at 1 uM incubated for 1 hr followed by compound washout measured after 3 hrs by propidium iodide staining-based FACS analysis; assay type: functional; procedure, shortened: as §3
HCT-116 [16] = test: Cell cycle arrest in human HCT116 cells at 1 uM incubated for 1 hr followed by compound washout measured up to 1 hr by propidium iodide staining-based FACS analysis; assay type: functional; procedure, shortened: as §3
HCT-116 [17] = test: Cell cycle arrest in human HCT116 cells at 1 uM after 1 hr by propidium iodide staining-based FACS analysis; assay type: functional; procedure, shortened: as §3
[18] = target: T1, DNA topoisomerase 1 (Homo sapiens) (UniProt P11387); test: Inhibition of human recombinant topoisomerase 1 in human HCT116 cells assessed as DNA-protein cross linking at 1 uM incubated for 1 hr followed by compound washout measured after 1 hr; assay type: cell-based; details: HCT-116
T1 sequence (whole entry): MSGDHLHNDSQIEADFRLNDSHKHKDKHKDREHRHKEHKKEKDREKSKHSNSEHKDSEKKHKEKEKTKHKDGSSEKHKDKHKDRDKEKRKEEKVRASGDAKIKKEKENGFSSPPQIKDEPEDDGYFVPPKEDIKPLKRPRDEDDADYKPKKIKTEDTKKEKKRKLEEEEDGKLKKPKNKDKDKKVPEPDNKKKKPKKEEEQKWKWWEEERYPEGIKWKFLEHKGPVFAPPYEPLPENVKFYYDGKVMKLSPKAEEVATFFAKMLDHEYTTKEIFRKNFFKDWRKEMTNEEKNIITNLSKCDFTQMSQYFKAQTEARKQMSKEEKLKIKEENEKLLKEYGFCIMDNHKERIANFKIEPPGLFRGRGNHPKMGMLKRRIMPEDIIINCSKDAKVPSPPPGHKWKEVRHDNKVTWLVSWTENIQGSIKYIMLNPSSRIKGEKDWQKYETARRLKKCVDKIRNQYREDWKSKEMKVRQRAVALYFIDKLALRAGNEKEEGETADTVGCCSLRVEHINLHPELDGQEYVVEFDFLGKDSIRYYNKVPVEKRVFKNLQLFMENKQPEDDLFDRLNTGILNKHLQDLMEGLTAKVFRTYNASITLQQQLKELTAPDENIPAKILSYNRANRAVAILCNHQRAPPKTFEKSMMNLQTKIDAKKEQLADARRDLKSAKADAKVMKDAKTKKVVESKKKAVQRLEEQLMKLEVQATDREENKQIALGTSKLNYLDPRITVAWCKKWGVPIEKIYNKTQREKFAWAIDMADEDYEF
Procedure, shortened: (§4)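 In HCT116 cells, Top1 cleavage complexes were quantified as DNA–protein cross-links by alkaline elution, plotting the fraction of DNA retained on the filter against time. Persistence was read 1 h after drug removal. The negative control was untreated cells given 30 Gy irradiation to create strand breaks.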

[19] = target: T1, DNA topoisomerase 1 (Homo sapiens); test: Inhibition of human recombinant topoisomerase 1 in human HCT116 cells assessed as DNA-protein cross linking at 1 uM after 1 hr; assay type: cell-based; details: HCT-116; procedure, shortened: as §4
[20] = target: T1, DNA topoisomerase 1 (Homo sapiens); test: Inhibition of human recombinant topoisomerase 1 in human HCT116 cells assessed as reversal of topoisomerase 1-DNA cleavage complex stabilization at 1 uM incubated for 1 hr followed by compound washout measured after 24 hrs by DNA immunoblotting analysis; assay type: cell-based; details: HCT-116
Procedure, shortened: (§5)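 10^6 HCT116 cells were treated with 1 μM for 1 h, and for reversal were held in drug-free medium for the set times. Cells were lysed with DNAzol and genomic DNA was isolated and sonicated. Serial dilutions were slot-blotted onto membranes and Top1–DNA complexes detected with the C21 anti-Top1 monoclonal antibody by immunoblotting (ICE method).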

[21] = target: T1, DNA topoisomerase 1 (Homo sapiens); test: Inhibition of human recombinant topoisomerase 1 in human HCT116 cells assessed as reversal of topoisomerase 1-DNA cleavage complex stabilization at 1 uM incubated for 1 hr followed by compound washout measured up to 6 hrs by DNA immunoblotting analysis; assay type: cell-based; details: HCT-116; procedure, shortened: as §5
[22] = target: T1, DNA topoisomerase 1 (Homo sapiens); test: Inhibition of human recombinant topoisomerase 1 in human HCT116 cells assessed as stabilization of topoisomerase 1-DNA cleavage complex at 1 uM after 1 hr by DNA immunoblotting analysis; assay type: cell-based; details: HCT-116; procedure, shortened: as §5
[23] = target: T1, DNA topoisomerase 1 (Homo sapiens); test: Inhibition of human recombinant topoisomerase 1 using radiolabeled DNA as substrate after 20 mins by SDS-PAGE
Procedure, shortened: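 A 117 bp oligonucleotide was 3′-end-labelled with [α-32P]dGTP by Klenow fill-in. Reactions were stopped with 0.5% SDS and run on 20% denaturing polyacrylamide gels. Cleavage bands were scored visually on a semiquantitative scale.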

DU-145 [24] = test: Cytotoxicity against human DU145 cells by SRB assay; assay type: functional
SN12C = test: Cytotoxicity against human SN12C cells by SRB assay; assay type: functional
OVCAR-3 = test: Cytotoxicity against human OVCAR3 cells by SRB assay; assay type: functional
UACC-62 = test: Cytotoxicity against human UACC62 cells by SRB assay; assay type: functional
SF-539 = test: Cytotoxicity against human SF539 cells by SRB assay; assay type: functional
HCT-116 [25] = test: Cytotoxicity against human HCT116 cells by SRB assay; assay type: functional
HOP-62 = test: Cytotoxicity against human HOP62 cells by SRB assay; assay type: functional
[26] = target: T1, DNA topoisomerase 1 (Homo sapiens); test: Inhibition of human recombinant topoisomerase 1 using radiolabeled DNA as substrate at 0.1 to 100 uM after 20 mins by SDS-PAGE
Procedure, shortened: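 Baculovirus-purified human recombinant Top1 with ~2 nM of a 117 bp oligonucleotide, 3′-end-labeled with [α-32P]dGTP by Klenow fill-in. Drugs at 0.1, 1, 10, 100 μM; 25 °C, 20 min. Stopped with 0.5% SDS, run on 20% denaturing PAGE, phosphorimaged. Cleavage bands scored visually against camptothecin standard.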

| SMILES | inhibition [23] | inhibition [26] | GI50 (HCT-116 [1]) [nM] | GI50 (HCT-116 [2]) [nM] | GI50 [3] [nM] | GI50 (DU-145 [4]) [nM] | GI50 (MCF7) [nM] | Activity (HCT-116 [5]) [%] | GI50 (DU-145 [24]) [nM] | GI50 (SN12C) [nM] | GI50 (OVCAR-3) [nM] | GI50 (UACC-62) [nM] | GI50 (SF-539) [nM] | GI50 (HCT-116 [25]) [nM] | GI50 (HOP-62) [nM] | also measured |
| --- | --- | --- | --- | --- | --- | --- | --- | --- | --- | --- | --- | --- | --- | --- | --- | --- |
| CC[C@@]1(O)C(=O)OCc2c1cc1n(c2=O)Cc2cc3ccccc3nc2-1 [CAMPTOTHECIN] | – | – | 35.5 | 17.4 | > 1000 | 18.2 | 13 | 40.9 | – | – | – | – | – | – | – | – |
| COc1cnc2c(c1)C(=O)c1c-2n(CCCN2CCOCC2)c(=O)c2cc([N+](=O)[O-])ccc12 | Active | – | 112 | 126 | 1050 | 141 | – | 37.6 | – | – | – | – | – | – | – | RatioGI50 [6]: 5.25; GI50 [7]: 178 nM; RatioGI50 [8]: 0.74; GI50 [9]: 33.9 nM; GI50 [10]: 417 nM; GI50 [11]: 562 nM; RatioGI50 (HCT-116 [12]): 0.89; RatioGI50 (DU-145 [13]): 7.41; Activity (HCT-116 [14]): Active; Activity (HCT-116 [15]): Active; Activity (HCT-116 [16]): Active; Activity (HCT-116 [17]): Active; inhibition [18]: Active; inhibition [19]: Active; inhibition [20]: Active; inhibition [21]: Active; inhibition [22]: Active |
| COc1cnc2c(c1)C(=O)c1c-2n(CCCN2CCOCC2)c(=O)c2cc(OC)c(OC)cc12 | Active | – | – | – | – | – | – | – | – | – | – | – | – | – | – | – |
| O=C1c2cccnc2-c2c1c1ccc([N+](=O)[O-])cc1c(=O)n2CCCN1CCOCC1 | Active | – | – | – | – | – | – | – | – | – | – | – | – | – | – | – |

Continued, in another order:

| inhibition [23] | inhibition [26] | SMILES | GI50 (HCT-116 [1]) [nM] | GI50 (HCT-116 [2]) [nM] | GI50 [3] [nM] | GI50 (DU-145 [4]) [nM] | GI50 (MCF7) [nM] | Activity (HCT-116 [5]) [%] | GI50 (DU-145 [24]) [nM] | GI50 (SN12C) [nM] | GI50 (OVCAR-3) [nM] | GI50 (UACC-62) [nM] | GI50 (SF-539) [nM] | GI50 (HCT-116 [25]) [nM] | GI50 (HOP-62) [nM] | also measured |
| --- | --- | --- | --- | --- | --- | --- | --- | --- | --- | --- | --- | --- | --- | --- | --- | --- |
| – | Active | COc1cnc2c(c1)C(=O)c1c-2n(CCCn2ccnc2)c(=O)c2cc([N+](=O)[O-])ccc12.Cl | 70.8 | 21.9 | > 1000 | 45.7 | < 10 | 37.3 | < 10 | < 10 | 25 | < 10 | < 10 | < 10 | < 10 | RatioGI50 [6]: 19.05; GI50 [7]: 417 nM; RatioGI50 [8]: 1.02; GI50 [9]: 21.9 nM; GI50 [10]: 427 nM; GI50 [11]: 417 nM; RatioGI50 (HCT-116 [12]): 3.24; RatioGI50 (DU-145 [13]): >21.88; Activity (HCT-116 [14]): Active; Activity (HCT-116 [15]): Active; Activity (HCT-116 [16]): Active; Activity (HCT-116 [17]): Active; inhibition [18]: Active; inhibition [19]: Active; inhibition [20]: Active; inhibition [21]: Active; inhibition [22]: Active |
| – | Active | COc1cnc2c(c1)C(=O)c1c-2n(CCCN2CCC(O)CC2)c(=O)c2cc([N+](=O)[O-])ccc12 | – | – | – | – | < 10 | – | < 10 | < 10 | 58 | < 10 | 10 | 10 | < 10 | – |
| Active | – | COc1cnc2c(c1)C(=O)c1c-2n(CCCN(C)C)c(=O)c2cc([N+](=O)[O-])ccc12 | – | – | – | – | – | – | – | – | – | – | – | – | – | – |
| – | Active | COc1cnc2c(c1)C(=O)c1c-2n(CCCN)c(=O)c2cc([N+](=O)[O-])ccc12 | – | – | – | – | < 10 | – | 35 | 40 | 98 | 24 | 73 | 36 | 19 | – |
